The source of these data is ChEMBL document CHEMBL1136016, “Synthesis, biological activity, and molecular modeling investigation of new pyrazolo[4,3-e]-1,2,4-triazolo[1,5-c]pyrimidine derivatives as human A(3) adenosine receptor antagonists” (J Med Chem, 2002).

Molecules are shown by their SMILES.

Test [1] has as its target T1, Adenosine receptor A1 (Homo sapiens, UniProt P30542).
T1 sequence (P30542 whole entry): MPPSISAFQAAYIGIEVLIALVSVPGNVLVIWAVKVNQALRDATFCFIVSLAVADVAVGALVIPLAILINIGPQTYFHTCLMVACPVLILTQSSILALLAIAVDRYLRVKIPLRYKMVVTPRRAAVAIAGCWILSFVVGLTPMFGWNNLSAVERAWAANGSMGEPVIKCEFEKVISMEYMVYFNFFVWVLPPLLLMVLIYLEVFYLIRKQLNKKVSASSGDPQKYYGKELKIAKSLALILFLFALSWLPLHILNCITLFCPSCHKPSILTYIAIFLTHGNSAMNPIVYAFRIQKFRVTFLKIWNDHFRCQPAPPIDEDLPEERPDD
The experiment in a line: Displacement of [3H]DPCPX from human Adenosine A1 receptor expressed in CHO cells; range 237-384. In kind it is cell-based. In a few lines:
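Competition binding on membranes of CHO cells stably expressing human A1 receptor, resuspended in 50 mM Tris HCl pH 7.4. Incubation 120 min at 25 °C with 1 nM [3H]DPCPX, 50 µg protein per assay and at least six to eight test concentrations. CHA defined nonspecific binding. Bound ligand separated on glass-fibre filters and counted; n = 3-6.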

Test [2] deals with T2, Adenosine receptor A3 (Homo sapiens, UniProt P0DMS8).
T2 sequence (P0DMS8 whole entry): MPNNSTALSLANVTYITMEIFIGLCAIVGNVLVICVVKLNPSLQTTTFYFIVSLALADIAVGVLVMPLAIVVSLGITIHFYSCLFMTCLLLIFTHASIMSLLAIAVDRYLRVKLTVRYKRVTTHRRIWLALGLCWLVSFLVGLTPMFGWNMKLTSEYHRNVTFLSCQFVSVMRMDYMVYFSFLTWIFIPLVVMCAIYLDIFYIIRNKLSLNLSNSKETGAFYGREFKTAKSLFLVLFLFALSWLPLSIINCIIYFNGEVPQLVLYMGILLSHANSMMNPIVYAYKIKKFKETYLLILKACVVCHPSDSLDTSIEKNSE
The experiment in a line: Displacement of [3H]MRE3008-F20 from human Adenosine A3 receptor expressed in HEK cells; range 0.31-0.56. In kind it is cell-based, HEK293. For orientation: Loss of bound radioactivity is the signal in a displacement assay; it reports binding, not function.

Test [3] addresses T3, Adenosine receptor A2a (Homo sapiens, UniProt P29274). The experiment in a line: Displacement of [3H]SCH-58261 from human Adenosine A2A receptor expressed in HEK293 cells; range 8-18. Format: cell-based.
The target in test [4] is T4, Adenosine receptor A2b (Homo sapiens, UniProt P29275).
T4 sequence (P29275 whole entry): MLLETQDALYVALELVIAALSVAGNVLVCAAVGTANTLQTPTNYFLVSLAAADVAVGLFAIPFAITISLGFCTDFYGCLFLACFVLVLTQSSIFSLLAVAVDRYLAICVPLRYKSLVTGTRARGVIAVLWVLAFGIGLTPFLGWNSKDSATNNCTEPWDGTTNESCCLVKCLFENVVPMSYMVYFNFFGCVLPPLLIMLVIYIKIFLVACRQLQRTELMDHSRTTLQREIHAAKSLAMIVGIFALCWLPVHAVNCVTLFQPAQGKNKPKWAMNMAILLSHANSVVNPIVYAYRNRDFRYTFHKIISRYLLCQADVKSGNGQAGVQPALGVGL
Briefly: Displacement of [3H]DPCPX from human Adenosine A2B receptor expressed in HEK293 cells; range 34-62. Format: cell-based. In a few lines:
(§1)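 HEK-293 membranes expressing the human receptor were incubated 60 min at 25 °C. Six to eight test concentrations were used. Nonspecific binding was set with NECA. n = 3-6.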

Test [5] addresses Adenosine receptors; A2b & A3 (Homo sapiens) (UniProt P29275+P0DMS8). Briefly: Selectivity ratio (h2B/hA3). Format: protein assay.
The target of test [6] is Adenosine receptors; A1 & A3 (Homo sapiens) (UniProt P30542+P0DMS8). The experiment in a line: Selectivity ratio (hA1/hA3). In kind it is protein assay.
Test [7] has as its target T4, Adenosine receptor A2b. Briefly: Displacement of [3H]DPCPX from human Adenosine A2B receptor expressed in HEK293 cells; range 124-180. Format: cell-based. In a few lines: as §1
Test [8] addresses T1, Adenosine receptor A1. Briefly: Displacement of [3H]DPCPX from human Adenosine A1 receptor expressed in CHO cells; range 184-333. Format: cell-based.
Test [9] has as its target T3, Adenosine receptor A2a. The experiment in a line: Displacement of [3H]SCH-58261 from human Adenosine A2A receptor expressed in HEK293 cells; range 78-114. Format: cell-based.
The target in test [10] is T2, Adenosine receptor A3. Briefly: Displacement of [3H]MRE3008-F20 from human Adenosine A3 receptor expressed in HEK cells; range 0.53-0.68. In kind it is cell-based, HEK293.
Test [11] concerns the target T1, Adenosine receptor A1. The experiment in a line: Displacement of [3H]DPCPX from human Adenosine A1 receptor expressed in CHO cells; range 290-418. Format: cell-based. In a few lines: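 Human recombinant A1 receptor in CHO cell membranes, resuspended in 50 mM Tris HCl pH 7.4. Displacement run 120 min at 25 °C with 1 nM [3H]DPCPX, 50 µg protein per assay, and at least six to eight test concentrations. Nonspecific binding defined with CHA. Bound and free separated on glass-fiber filters; filter radioactivity counted. n = 3-6.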

Test [12] has as its target T2, Adenosine receptor A3. The experiment in a line: Displacement of [3H]MRE3008-F20 from human Adenosine A3 receptor expressed in HEK cells; range 0.37-0.56. Format: cell-based, HEK293.
Test [13] has as its target T3, Adenosine receptor A2a. The experiment in a line: Displacement of [3H]SCH-58261 from human Adenosine A2A receptor expressed in HEK293 cells; range 40-62. In kind it is cell-based.
Test [14] concerns the target T4, Adenosine receptor A2b. The experiment in a line: Displacement of [3H]DPCPX from human Adenosine A2B receptor expressed in HEK293 cells; […]. Format: cell-based. In a few lines:
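Competition binding on membranes of HEK-293 cells carrying recombinant human A2B receptor. Incubation 60 min at 25 °C in 50 mM Tris HCl pH 7.4 with 10 mM MgCl2, 1 mM EDTA, 0.1 mM benzamidine and 2 IU/mL adenosine deaminase. Radioligand 40 nM [3H]DPCPX, at least six to eight test concentrations. NECA defined nonspecific binding. Bound ligand separated on glass-fibre filters and counted; n = 3-6.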

Test [15] has as its target T1, Adenosine receptor A1. The experiment in a line: Displacement of [3H]DPCPX from human Adenosine A1 receptor expressed in CHO cells; range 345-465. In kind it is cell-based.
The target in test [16] is T2, Adenosine receptor A3. The experiment in a line: Displacement of [3H]MRE3008-F20 binding at human Adenosine A3 receptor expressed in HEK cells; range 0.77-0.96. In kind it is cell-based, HEK293.
The target in test [17] is T3, Adenosine receptor A2a. Briefly: Displacement of [3H]SCH-58261 from human Adenosine A2A receptor expressed in HEK293 cells; range 114-170. In kind it is cell-based.
Test [18] has as its target T4, Adenosine receptor A2b. Briefly: Displacement of [3H]DPCPX from human Adenosine A2B receptor expressed in HEK293 cells; range 116-134. Format: cell-based. In a few lines:
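Membranes from HEK-293 cells with human recombinant A2B receptor. Incubation 60 min at 25 °C in 50 mM Tris HCl, 10 mM MgCl2, 1 mM EDTA, 0.1 mM benzamidine, pH 7.4, with 2 IU/mL adenosine deaminase and 40 nM [3H]DPCPX. At least six to eight test concentrations. Nonspecific binding defined with NECA. n = 3-6.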

The target in test [19] is T1, Adenosine receptor A1. Briefly: Displacement of [3H]DPCPX from human Adenosine A1 receptor expressed in CHO cells; range 156-258. Format: cell-based.
Test [20] has as its target T3, Adenosine receptor A2a. Briefly: Displacement of [3H]SCH-58261 from human Adenosine A2A receptor expressed in HEK293 cells; range 71-111. In kind it is cell-based.
Test [21] addresses T2, Adenosine receptor A3. Briefly: biochemical.

T3 sequence (P29274 whole entry): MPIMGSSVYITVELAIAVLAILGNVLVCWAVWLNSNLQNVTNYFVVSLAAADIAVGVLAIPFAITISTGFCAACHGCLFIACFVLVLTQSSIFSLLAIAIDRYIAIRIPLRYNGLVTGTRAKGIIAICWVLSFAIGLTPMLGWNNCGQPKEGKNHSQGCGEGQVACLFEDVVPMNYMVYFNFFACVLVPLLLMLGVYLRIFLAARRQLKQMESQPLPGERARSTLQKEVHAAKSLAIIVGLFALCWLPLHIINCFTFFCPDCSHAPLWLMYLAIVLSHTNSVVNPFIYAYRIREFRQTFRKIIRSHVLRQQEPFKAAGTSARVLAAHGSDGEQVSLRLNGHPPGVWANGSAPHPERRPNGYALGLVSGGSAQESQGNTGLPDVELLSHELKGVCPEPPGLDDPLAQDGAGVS

Turning to `CCCn1cc2c(nc(NC(=O)Nc3ccc(C)cc3)n3nc(-c4ccco4)nc23)n1`, the Ki (as a rule, the dissociation constant of the complex between target and ligand, obtained from inhibition or displacement) in [1] worked out at 302 nM; in test [2] it was 0.4 nM; in test [3] it was 12 nM; in test [4] it was 46 nM. In addition, the Ratio turned out to be 115 in test [5] and 755 in test [6].

With `CCCCn1cc2c(nc(NC(=O)Nc3cccc(OC)c3)n3nc(-c4ccco4)nc23)n1`, the Ki in [7] amounted to 150 nM; in test [8], 248 nM; in [9] it was 95 nM; in test [10], 0.6 nM. Moreover, the Ratio stood at 250 in [5] and 413 in test [6].

For `CCCn1cc2c(nc(NC(=O)Nc3ccc(Br)cc3)n3nc(-c4ccco4)nc23)n1`, the Ki amounted to 150 nM in [7], 350 nM in [11], 0.45 nM in test [12] and 50 nM in test [13]. Moreover, the Ratio in [5] turned out to be 333; in test [6], 778.

On to `CCn1cc2c(nc(NC(=O)Nc3cccc(OC)c3)n3nc(-c4ccco4)nc23)n1`, for which the Ki in test [14] is 215 nM; in test [15], 400 nM; in test [16] it was 0.86 nM; in test [17] it was 140 nM. Moreover, the figures for the Ratio in test [5] and in test [6] were 250 and 465, respectively.

In the case of `CCCCn1cc2c(nc(NC(=O)Nc3ccccc3OC)n3nc(-c4ccco4)nc23)n1`, the Ki was 125 nM in test [18], 200 nM in test [19], 91 nM in test [20] and 0.57 nM in test [21]. For the same compound, the Ratio in test [5] was 219; in test [6], 351.
